Here are results for 18 compounds from PubChem BioAssay.

Unmarked numbers belong to inactive results. Records with an inconclusive call do not appear. Activity calls are given as the source filed them.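 The calls were made as follows, unless noted: active = growth inhibition above 25% in both replicates, a cutoff set 3 SD above the mean; inconclusive = above 25% in only one replicate; inactive = the rest.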

Assay [1] can be described thus: S. cerevisiae growth inhibition in permissive medium (OD615), pilot counter-assay for S. cerevisiae lifespan shortening project, permissive growth control (AID 705). The note with it: OD615, 24 h, at 10 µM, hits give high values. In a few lines: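 System – S. cerevisiae with engineered DeaD lifespan system · Buffer or medium – SC raffinose/galactose permissive medium · Schedule – cells pre-grown 4 h, then 24 h compound exposure, 30 °C humidified · Technique – culture turbidity as optical density at 615 nm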

Assay [2] can be described thus: S. cerevisiae growth inhibition in restrictive medium, OD615, pilot screen, restrictive growth control, yeast lifespan reduction project (AID 706;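 active = growth inhibition above a set limit, 3 SD over mean compound inhibition, in both replicates, cut at about 43% in these data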;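 also: modified DeaD lifespan yeast strain shifted to restrictive glucose medium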). To be noted: OD615, 48 h, at 10 µM, hits give high values. In a few lines:
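Material: engineered S. cerevisiae DeaD strain / Medium: glucose-based CSMM-D restrictive medium / Compound: single dose of 10 µM compound final, 0.25% DMSO / Timing: 4 h pre-incubation, 48 h exposure at 30 °C / Technique: OD615 absorbance reading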

Assay [3] can be described thus: doxorubicin toxicity protection in MRP-1 cells – H69AR cells, CellTiter-Glo, duplicate, MRP-1 activator project, pilot screen (AID 807;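 active = viability increase at or above a cutoff of the median across tested compounds plus 3 SD, cut at about 8.5% in these data, passing the limit was not always enough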;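 also: compound pretreatment 18-22 h then 72 h combined with doxorubicin; 0% = doxorubicin alone and 100% = vehicle without doxorubicin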). The note with it: H69AR viability with doxorubicin, CellTiter-Glo luminescence; at 10 µM; hits give high values. For orientation: Cellular ATP, detected with luciferase, serves as a proxy for viable cell number.
Assay [4] in a line: viability of HCT116 without oncogenic beta-catenin – human colon tumor cells, pilot screen (AID 823;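 active = cell viability at or below a set limit in both duplicate runs, the limit being the all-compound median minus 4 SD, cut at about 23% in these data, passing the limit was not always enough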;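 also: 0% = wells killed by 20 µM Hyamine and 100% = untreated DMSO cell wells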). To be noted: HCT116 beta-catenin knockout viability, CellTiter-Glo, 60 h; at 10 µM; hits give low values.
Assay [5] in a line: viability of PTEN-null HCT116 cells – cell-based, HCT116 clonal line, CellTiter-Glo, pilot screen (AID 824;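 active = viability at or below 27.92% in each of two runs, the all-compound median minus 4 SD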;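 also: 0% = 20 µM Hyamine control and 100% = vehicle cell control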). The note with it: HCT116 PTEN-deleted viability, 60 h, at 10 µM, hits give low values.
The nature of assay [6]: RAM pathway blockade in budding yeast – dse1pr::URA3 reporter, 5-FOA selection, pilot screen (AID 869;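 active = inhibition over a set limit, the all-compound mean plus 3 SD, in both replicate runs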;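 also: 0% = DMSO wells with no growth and 100% = 10 µM 1-NA-PP1 with full growth; RAM network block rescues cells from 5-FOA so hits raise OD615 growth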). The note with it: S. cerevisiae dse1pr::URA3 5-FOA growth, OD615, 2 d; at 10 µM; hits give high values; strain carries analog-sensitive mutant Cbk1 kinase.
Assay [7] is described as follows: RAM signaling pathway blockade in yeast – S. cerevisiae, Pdr1DBD-CYC8 efflux-inhibited sensitized strain, primary screen (AID 1298;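 active = RAM network inhibition above 8.4% in each of two replicates, 3 SD over the compound average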;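 also: 0% = DMSO untreated cells without growth and 100% = 10 µM 1-NA-PP1 full growth; higher means more yeast growth rescued from 5-FOA killing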). The note with it: S. cerevisiae cbk1-as DSE1-URA3 strain, 5-FOA growth OD615, 2 d; at 50 µM; hits give high values.

What is called viability is a read-out of living cells in per cent, often relative to untreated cells. A word on the inhibition: it is the drop in the measured response relative to a control, in per cent. With `O=S(=O)(c1ccc(Br)cc1)N1CCN(c2cc(-c3ccccc3)nc3ncnn23)CC1`, the growth inhibition in assay [1] is -4.71%; in assay [2], -15.6%. Moreover, the viability increase in assay [3] was -5.82%. Further, the results for the viability in assay [4] and in assay [5] were 61.9% and 71.9%, respectively. Further, the inhibition in assay [6] was 2.37%. Besides, the RAM network inhibition in assay [7] was 2.33%.

As to `CCCCSC1=C(C#N)C(c2ccccc2C)CC(=O)N1` (stereo unspecified), the growth inhibition in assay [1] was -14.2%; in assay [2], 3.23%. Moreover, the viability increase in assay [3] was -2.96%. Further, the viability was 95.1% in assay [4] and 79.6% in assay [5]. The inhibition in assay [6] is 1.03%. For the same compound, the RAM network inhibition in assay [7] was 5.84%.

In the case of `CCC(C)NC(=O)C(Cc1ccccc1)n1cccc1` (stereo unspecified), the growth inhibition was -9.66% in assay [1] and -6.93% in assay [2]. Further, the viability increase in assay [3] is 0.42%. For the same compound, the viability in assay [4] is 101%; in assay [5], 88.4%. Moreover, the inhibition in assay [6] is -0.195%. Also, the RAM network inhibition in assay [7] is 3%.

`COc1ccc2c(c1)CC(C1(O)C(=O)N(C)c3ccccc31)C2=O` (stereo unspecified): the growth inhibition in assay [1] is 2.02%; in assay [2], -8.81%. In addition, the viability increase in assay [3] is -3.79%. Moreover, the viability in assay [4] is 94%; in assay [5] it was 93.3%. Moreover, the inhibition in assay [6] is 0.845%. For the same compound, in assay [7], the RAM network inhibition was 2.96%.

Consider `COc1ccccc1-c1c(C)nn2c(N3CCN(c4ccccc4OC)CC3)cc(C)nc12`, for which the growth inhibition is -0.095% in assay [1] and 6.77% in assay [2]. In addition, the viability increase in assay [3] is -1.57%. The viability in assay [4] is 60.7%; in assay [5], 63.2%. For the same compound, the inhibition in assay [6] was 0.775%. Also, the RAM network inhibition in assay [7] is 1.3%.

`Clc1ccc(-c2nnc(N3CCCC3)nn2)cc1`: the growth inhibition was -7.18% in assay [1] and 4.79% in assay [2]. For the same compound, the viability increase in assay [3] is -2.71%. Moreover, the figures for the viability in assay [4] and in assay [5] were 86.6% and 92.2%, respectively. The inhibition in assay [6] was 0.995%. Also, in assay [7], the RAM network inhibition was 0.52%.

As to `Cc1oc(-c2ccccc2F)nc1CS(=O)CC(=O)NCc1ccc2c(c1)OCO2` (stereo unspecified), the growth inhibition in assay [1] was -13.9%; in assay [2], 2.87%. Moreover, the viability increase in assay [3] was -1.41%. Also, the viability in assay [4] is 94.2%; in assay [5], 89.3%. Besides, the inhibition in assay [6] was 2%. For the same compound, the RAM network inhibition in assay [7] is 7.13%.

Regarding `Cc1noc(NS(=O)(=O)c2ccc(NC(=O)c3cnc4scc(C)n4c3=O)cc2)c1C`, the growth inhibition in assay [1] is -2.39%; in assay [2], -5.18%. Moreover, in assay [3], the viability increase was 1.99%. Also, the viability in assay [4] and in assay [5] was 101% each time. In assay [6], the inhibition was 2.61%. The RAM network inhibition in assay [7] is 6.1%.

Turning to `COc1cc(C(=O)Oc2c(CN3CCOCC3)cc(Cl)c3cccnc23)cc(OC)c1OC`, the growth inhibition in assay [1] was -8.94%; in assay [2], -33.1%. The viability increase in assay [3] was -8.41%. Further, the viability in assay [4] is 6.72% (active); in assay [5] it was 4.81% (active). Further, the inhibition in assay [6] was 1.09%. Also, in assay [7], the RAM network inhibition was 0.27%.

On to `CC1=C(C(=O)OCC(C)C)C(c2ccccc2Cl)NC(=O)N1C` (stereo unspecified), for which the growth inhibition in assay [1] was -4.34%; in assay [2], -8.57%. The viability increase in assay [3] is -3.3%. Further, the viability in assay [4] was 58.5%; in assay [5], 67.8%. The inhibition in assay [6] was 0.59%. In addition, in assay [7], the RAM network inhibition is 1.74%.

For the compound `Cn1c(Cn2c(=O)sc3ccccc32)nnc1SCC(=O)Nc1ccc(Cl)cc1`, the values for the growth inhibition in assay [1] and in assay [2] were -9.07% and -17.2%, respectively. In assay [3], the viability increase was -3.25%. Also, the viability was 98.6% in assay [4] and 89% in assay [5]. In addition, the inhibition in assay [6] was 3.06%. The RAM network inhibition in assay [7] is 5.32%.

As for `CCCOc1ccc(NC(=O)c2c(-c3ccccc3)noc2C)cc1`, the figures for the growth inhibition in assay [1] and in assay [2] were -3.83% and -7.54%, respectively. In addition, the viability increase in assay [3] is -1.84%. In addition, the viability was 103% in assay [4] and 90.5% in assay [5]. In assay [6], the inhibition is 1.34%. Further, the RAM network inhibition in assay [7] was 2.96%.

Regarding `O=C(Nc1ccncc1)c1cccs1`, the results for the growth inhibition in assay [1] and in assay [2] were -6.22% and 4.99%, respectively. Besides, the viability increase in assay [3] is -2.27%. Besides, the viability in assay [4] is 105%; in assay [5], 95.2%. The inhibition in assay [6] was 1.87%. Besides, in assay [7], the RAM network inhibition is 0.93%.

In the case of `Brc1ccc(C2Nc3cccc4cccc(c34)N2)o1`, the growth inhibition in assay [1] is -13.8%; in assay [2], -9.64%. Further, the viability increase in assay [3] is -0.34%. The viability in assay [4] is 85.9%; in assay [5] it was 92.5%. For the same compound, in assay [6], the inhibition was 2.66%. For the same compound, in assay [7], the RAM network inhibition is 1.71%.

`Cc1ccc(C)c(C(=O)N(Cc2nc(-c3ccc(Cl)cc3)no2)C(C)C)c1`: the growth inhibition was -8.99% in assay [1] and -16.6% in assay [2]. Further, in assay [3], the viability increase is -0.54%. Besides, the viability in assay [4] is 56.5%; in assay [5] it was 62.6%. For the same compound, the inhibition in assay [6] was 1.21%. Besides, the RAM network inhibition in assay [7] was 4.04%.

Consider `O=C(Nc1c(F)c(F)c(F)c(F)c1F)C1CCCCC1`, for which the growth inhibition in assay [1] is -1.42%; in assay [2], -6.55%. In assay [3], the viability increase is -1.05%. In addition, the results for the viability in assay [4] and in assay [5] were 80% and 89.2%, respectively. Also, the inhibition in assay [6] was 0.88%. The RAM network inhibition in assay [7] is 7.02%.

Turning to `Nc1ccc(SC(F)(F)F)cc1C(=O)c1ccccc1`, the growth inhibition in assay [1] was -6.7%; in assay [2] it was -13.2%. For the same compound, the viability increase in assay [3] is -0.99%. In addition, the viability in assay [4] was 74%; in assay [5], 70.4%. The inhibition in assay [6] is -2.23%. Moreover, the RAM network inhibition in assay [7] was 3.77%.

As to `COc1cc(C(=O)Nc2ccc(S(=O)(=O)Nc3onc(C)c3C)cc2)cc(OC)c1OC`, the figures for the growth inhibition in assay [1] and in assay [2] were -5.13% and -14.8%, respectively. In addition, in assay [3], the viability increase was 0.55%. The viability is 104% in assay [4] and 105% in assay [5]. The inhibition in assay [6] is 0.945%. Moreover, the RAM network inhibition in assay [7] was 4%.
